# Test results from PMC6045484 (ACS Omega, 2018).
# Entries after “also recorded” stand apart in the source; their conditions may differ.
# Columns and labels:
# [1] = system: M. intracellulare (ATCC23068); assay: in vitro antibacterial activity, modified alamarBlue procedure; assay type: cell-based, Mycobacterium intracellulare; details: Mycobacterium intracellulare; for IC50: ATCC23068, read-out: IC50 (concentration that affords 50% growth inhibition), M. intracellulare; for MBC: ATCC23068, read-out: MBC (minimum bactericidal concentration), M. intracellulare; for MIC: ATCC23068, read-out: MIC, M. intracellulare
# Summary of the method: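 Modified alamarBlue microplate method. Test compound serially diluted in 20% DMSO/saline, duplicate wells, up to 20 μg/mL. Inoculum 2.0 × 10^6 CFU/mL in Middlebrook 7H9 with OADC, pH 7.3, containing 5% alamarBlue. Incubated 70–74 h at 37 °C, 10% CO2; fluorescence 544ex/590em read before and after. MIC: no blue-to-pink change. MBC by subculturing blue wells on agar. Ciprofloxacin control.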
# [2] = system: A. fumigatus ATCC 90906; assay: in vitro antifungal activity; assay type: cell-based, Aspergillus fumigatus; details: Aspergillus fumigatus; for IC50: ATCC90906, read-out: A. fumigatus IC50; for MFC: ATCC90906, read-out: A. fumigatus MFC; for MIC: ATCC90906, read-out: A. fumigatus MIC
# Summary of the method: (§1)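 Modified NCCLS broth method in Sabouraud dextrose. Inoculum set by OD630 to 1.5 × 10^3 CFU/mL. Test compound serially diluted in 20% DMSO/saline, duplicate wells, up to 20 μg/mL. Incubated 70–74 h at 35 °C; 530 nm read before and after. IC50 is 50% growth inhibition; MIC is no detectable growth. MFC from clear wells subcultured on agar. Amphotericin B control.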
# [3] = system: MRSA (ATCC33591); assay: in vitro antibacterial activity; assay type: cell-based, methicillin-resistant Staphylococcus aureus; details: Staphylococcus aureus, ATCC33591|MRSA, read-out: MIC, MRSA
# Summary of the method: (§2)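 Test compound serially diluted in 20% DMSO/saline and plated in duplicate, up to 20 μg/mL. Inoculum in cation-adjusted Mueller–Hinton broth, pH 7.3, set by OD630 to 5 × 10^5 CFU/mL. Incubated 16–20 h at 35 °C; 530 nm read before and after. IC50 is 50% growth inhibition; MIC is no detectable growth. MBC from clear wells subcultured on agar. Ciprofloxacin control.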
# [4] = system: C. neoformans ATCC90113; assay: in vitro antifungal activity; assay type: cell-based, Cryptococcus neoformans; details: Cryptococcus neoformans; for IC50: ATCC90113, read-out: C. neoformans IC50; for MFC: ATCC90113, read-out: C. neoformans MFC; for MIC: ATCC90113, read-out: C. neoformans MIC
# Summary of the method: as §1
# [5] = system: P. falciparum (D6); assay: in vitro antimalarial activity, plasmodial LDH; assay type: cell-based, Plasmodium falciparum; details: Plasmodium falciparum, D6, 72 h, read-out: P. falciparum (D6) IC50
# [6] = system: SK-MEL, KB, BT-549, SK-OV-3, VERO and LLC-PK1 cells; assay: cytotoxicity, neutral red uptake assay; assay type: cell-based, mammalian; details: highest test concentration 4760 ng/mL
# Summary of the method: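 Cells seeded at 25 000/well and allowed 24 h to reach confluence. Test compound was then added and incubated 48 h. Viable cells were counted by a modified neutral red uptake method. The panel was four human cancer lines and two noncancerous mammalian kidney lines. Doxorubicin served as positive control and DMSO as negative control.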
# [7] = system: P. falciparum (W2); assay: in vitro antimalarial activity, plasmodial LDH; assay type: cell-based, Plasmodium falciparum; details: Plasmodium falciparum, W2, 72 h, read-out: P. falciparum (W2) IC50, CQ-resistant W2 strain, 72 h
# Summary of the method: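 P. falciparum-infected erythrocytes (2% parasitemia, 2% hematocrit) in RPMI 1640 with 10% human serum and 60 μg/mL amikacin. Exposed to test compound dilutions for 72 h at 37 °C under 90% N2/5% O2/5% CO2. LDH measured with Malstat reagent (30 min, room temperature), then NBT/PES for 1 h in the dark, stopped with 5% acetic acid, read at 650 nm. IC50 from dose-response curves.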
# [8] = system: multidrug-resistant P. yoelii nigeriensis; assay: blood-schizontocidal activity against P. yoelii nigeriensis infection in mice; assay type: in vivo, Plasmodium yoelii nigeriensis; details: Swiss mice
# Summary of the method: (§3)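 Swiss mice of either sex (about 15–20 g, same age), six per group, inoculated intraperitoneally on day 0 with 1 × 10^7 infected erythrocytes from a donor mouse. Oral test compound at 100, 50, 25 or 10 mg/kg, CQ diphosphate (10 mg/kg/day × 4) or vehicle started 4 h later, on D0 to D+3. Giemsa tail-blood smears on D+4 and D+7. Curative: parasites eliminated, no relapse, all mice surviving to D+60.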
# [9] = system: L. donovani promastigotes; assay: in vitro antileishmanial activity, alamarBlue assay; assay type: cell-based, Leishmania donovani; details: Leishmania donovani, 48 h; for IC50: read-out: L. donovani IC50, promastigotes, 48 h; for IC90: read-out: L. donovani IC90, promastigotes, 48 h
# [10] = system: SA (ATCC29213); assay: in vitro antibacterial activity; assay type: cell-based; details: Staphylococcus aureus; for IC50: ATCC29213, read-out: IC50 (concentration that affords 50% growth inhibition), SA; for MBC: ATCC29213, read-out: MBC (minimum bactericidal concentration), SA; for MIC: ATCC29213, read-out: MIC, SA
# Summary of the method: as §2
# [11] = system: P. berghei (sensitive strain); assay: blood-schizontocidal activity against P. berghei infection in mice; assay type: in vivo, Plasmodium berghei; details: Swiss mice
# Summary of the method: as §3
# [12] = system: C. albicans ATCC90028; assay: in vitro antifungal activity; assay type: cell-based, Candida albicans; details: Candida albicans; for IC50: ATCC90028, read-out: C. albicans IC50; for MFC: ATCC90028, read-out: C. albicans MFC; for MIC: ATCC90028, read-out: C. albicans MIC
# Summary of the method: as §1
Structure (SMILES),IC50 [1],MBC [1],MIC [1],IC50 [2],MFC [2],MIC [2],MIC [3],IC50 [4],MFC [4],MIC [4],IC50 [5],cytotoxicity CTX [6],IC50 [7],IC50 [9],IC90 [9],IC50 [10],MBC [10],MIC [10],"P. berghei blood-schizontocidal activity (mice cured/treated) ([11]; 100 mg/kg/day × 4, oral)",IC50 [12],further results
"CCCCCOc1c(OC)cc(NC(C)CCCN)c2nc(C(C)(C)C)ccc12 (stereo not shown) [compound 46, N^4-(2-tert-Butyl-6-methoxy-5-(pentyloxy)quinolin-8-yl)pentane-1,4-diamine]",> 20 µg/mL,> 20 µg/mL,> 20 µg/mL,> 20 µg/mL,> 20 µg/mL,> 20 µg/mL,> 20 µg/mL,> 20 µg/mL,> 20 µg/mL,> 20 µg/mL,0.02 µg/mL,"NC (NC, not cytotoxic up to 4760 ng/mL (4.76 μg/mL))",0.022 µg/mL,32 µg/mL,> 40 µg/mL,9.04 µg/mL,> 20 µg/mL,> 20 µg/mL,curative (6/6),> 20 µg/mL,"P. yoelii nigeriensis blood-schizontocidal activity (mice cured/treated) ([8]; 25 mg/kg/day × 4, oral): active (4/6); P. yoelii nigeriensis blood-schizontocidal activity (mice cured/treated) ([8]; 50 mg/kg/day × 4, oral): curative (6/6); P. yoelii nigeriensis blood-schizontocidal activity (mice cured/treated) ([8]; 100 mg/kg/day × 4, oral): cured 100% mice; also recorded: curative (6/6); P. berghei blood-schizontocidal activity (mice cured/treated) ([11]; 10 mg/kg/day × 4, oral): active (4/6); P. berghei blood-schizontocidal activity (mice cured/treated) ([11]; 25 mg/kg/day × 4, oral): curative (6/6); P. berghei blood-schizontocidal activity (mice cured/treated) ([11]; 50 mg/kg/day × 4, oral): curative (6/6); MFC [12]: > 20 µg/mL; MIC [12]: > 20 µg/mL"
"CCCCOc1c(OC)cc(NC(C)CCCN)c2nc(C(C)(C)C)cc(C)c12 (stereo not shown) [compound 50, N^4-(5-Butoxy-2-tert-butyl-6-methoxy-4-methylquinolin-8-yl)pentane-1,4-diamine]",5.97 µg/mL,20 µg/mL,10 µg/mL,14.7 µg/mL,> 20 µg/mL,> 20 µg/mL,5 µg/mL,0.58 µg/mL,2.5 µg/mL,1.25 µg/mL,2.2 µg/mL,"NC (NC, not cytotoxic up to 4760 ng/mL (4.76 μg/mL))",0.98 µg/mL,1.5 µg/mL,3.65 µg/mL,3.49 µg/mL,10 µg/mL,5 µg/mL,curative (6/6),15 µg/mL,"P. berghei blood-schizontocidal activity (mice cured/treated) ([11]; 50 mg/kg/day × 4, oral): suppressive activity; also recorded: active (4/6); MFC [12]: > 20 µg/mL; MIC [12]: > 20 µg/mL"
"CCCCCOc1c(OC)cc(NC(C)CCCN)c2nc(C(C)(C)C)cc(C)c12 (stereo not shown) [compound 51, N^4-(5-Pentyloxy-2-tert-butyl-6-methoxy-4-methylquinolin-8-yl)pentane-1,4-diamine]",10.8 µg/mL,20 µg/mL,20 µg/mL,> 20 µg/mL,> 20 µg/mL,> 20 µg/mL,20 µg/mL,4.45 µg/mL,20 µg/mL,20 µg/mL,4.5 µg/mL,"NC (NC, not cytotoxic up to 4760 ng/mL (4.76 μg/mL))",3.8 µg/mL,16.2 µg/mL,23.9 µg/mL,18.9 µg/mL,> 20 µg/mL,> 20 µg/mL,inactive (0/6),> 20 µg/mL,MFC [12]: > 20 µg/mL; MIC [12]: > 20 µg/mL
"CCCCCCCCOc1c(OC)cc(NC(C)CCCNC(=O)C(N)Cc2ccccc2)c2nc(C(C)(C)C)ccc12 (stereo not shown) [compound 121, 2-Amino-N-(4-(2-tert-butyl-6-methoxy-5-(octyloxy)quinolin-8-ylamino)pentyl)-3-phenylpropanamide]",> 20 µg/mL,> 20 µg/mL,> 20 µg/mL,> 20 µg/mL,> 20 µg/mL,> 20 µg/mL,> 20 µg/mL,17.3 µg/mL,> 20 µg/mL,> 20 µg/mL,> 4.76 µg/mL,"NC (NC, not cytotoxic up to 4760 ng/mL (4.76 μg/mL))",> 4.76 µg/mL,11.8 µg/mL,28.7 µg/mL,7.79 µg/mL,> 20 µg/mL,> 20 µg/mL,100% cure and curative (6/6),> 20 µg/mL,"P. berghei blood-schizontocidal activity (mice cured/treated) ([11]; 25 mg/kg/day × 4, oral): inactive (0/6); P. berghei blood-schizontocidal activity (mice cured/treated) ([11]; 50 mg/kg/day × 4, oral): suppressive activity; also recorded: active (3/6); MFC [12]: > 20 µg/mL; MIC [12]: > 20 µg/mL"
